Laboratory results from ChEMBL document CHEMBL1158754, “ent-Dioncophylleine A and related dehydrogenated naphthylisoquinoline alkaloids, the first Asian dioncophyllaceae-type alkaloids, from the "new"plant species Ancistrocladus benomensis” (J Nat Prod, 2005).
≈ marks a conversion by molar mass, not a printed value.

Tests used:
[1] = tested on: Trypanosoma cruzi; assay: Antitrypanosomal activity against Trypanosoma cruzi in rat L6 cells; assay type: functional, organism-based
[2] = tested on: Plasmodium falciparum; assay: Antiplasmodial activity against chloroquine and pyrimethamine-resistant Plasmodium falciparum K1 in erythrocytes by [3H]hypoxanthine uptake; assay type: functional, organism-based
[3] = tested on: Trypanosoma brucei rhodesiense; assay: Antitrypanosomal activity against Trypanosoma brucei rhodesiense; assay type: functional, organism-based
[4] = tested on: L6; assay: Cytotoxicity against rat L6 cells; assay type: cell-based
Summary of the method: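 Rat skeletal myoblast (L-6) line; cytotoxicity values reported in µg/mL.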

SMILES | IC50 [1] [µg/mL] | IC50 [2] [µg/mL] | IC50 [3] [µg/mL] | IC50 [4] [µg/mL]
COc1cccc2c(-c3ccc4cc(C)nc(C)c4c3O)c(C)cc(OC)c12 | 54 (≈ 145 µM) | 3.9 (≈ 10.4 µM) | 5.6 (≈ 15 µM) | 
O=C(Cn1ccnc1[N+](=O)[O-])NCc1ccccc1 [BENZNIDAZOLE] | 0.55 (≈ 2.11 µM) |  |  | 
COc1ccc(-c2ccc3cc(C)nc(C)c3c2O)c2cc(C)cc(OC)c12 [DIONCOPHYLLEINE D] | 24.3 (≈ 65.1 µM) | 0.5 (≈ 1.34 µM) | 4.7 (≈ 12.6 µM) | 
COc1cc(C)c(-c2ccc3cc(C)nc(C)c3c2O)c2cccc(O)c12 [ENT-DIONCOPHYLLEINE A] | 21.8 (≈ 60.7 µM) | 3.1 (≈ 8.62 µM) | 1.4 (≈ 3.9 µM) | 20.6 (≈ 57.3 µM)
